Source: ChEMBL document CHEMBL5724801, “EUbOPEN Chemogenomics Library - Multiplex” (2024)
“And” between values parts separate entries of the source, which are not always exact repeats. Equal values may be shown once.

System: Fibroblast
Assay: Multiplex assay against human fibroblast
Assay type: toxicity, cell-based
Method in brief: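 Cells stained live at seeding with Hoechst33342, BioTracker Green Microtubule Cytoskeleton Dye, MitoTracker Red and Annexin V Alexa Fluor 680 were imaged on a CQ1 microscope at 37°C and 5% CO2 after compound addition. Their classification by CellPathfinder machine-learning gating ran from Hoechst high-intensity objects versus normal cells, to healthy, pyknosed or fragmented nuclei among normal cells, to mitotic or apoptotic among pyknosed cells. Tubulin, mitochondrial-mass and membrane-permeability phenotypes are per cents of healthy-nucleus cells.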

[1] = 12 h, 1 µM, compound concentration 1 uM
[2] = 12 h, 10 µM, compound concentration 10 uM
[3] = 24 h, 1 µM, compound concentration 1 uM
[4] = 24 h, 10 µM, compound concentration 10 uM
[5] = 48 h, 1 µM, compound concentration 1 uM
[6] = 48 h, 10 µM, compound concentration 10 uM

## O=c1cccc2n1C[C@@H]1CNC[C@H]2C1 [CYTISINICLINE]
[1]
  Population Apoptotic (%): 5.66% and 13.33%
  Population Fragmented Nuclei (%): 10.05% and 5.19%
  Population Healthy Nuclei (%): 61.9% and 75.32%
  Population Hoechst High Intensity Objects (%): 0%
  Population Membrane Permeable-Phenotype (%): 4.27% and 5.17%
  Population Mitochondria Different-Phenotype (%): 5.98% and 6.9%
  Population Mitotic Cells (%): 94.34% and 86.67%
  Population Normal (%): 100%
  Population Pyknosed Nuclei (%): 28.04% and 19.48%
  Population Tubulin-Different-Phenotype (%): 11.11% and 12.93%
  Total Cell Count: 189 and 154
[2]
  Population Apoptotic (%): 15.38% and 16.67%
  Population Fragmented Nuclei (%): 13.5% and 4.41%
  Population Healthy Nuclei (%): 62.58% and 80.88%
  Population Hoechst High Intensity Objects (%): 0%
  Population Membrane Permeable-Phenotype (%): 11.76% and 2.42%
  Population Mitochondria Different-Phenotype (%): 9.8% and 7.27%
  Population Mitotic Cells (%): 84.62% and 83.33%
  Population Normal (%): 100%
  Population Pyknosed Nuclei (%): 23.93% and 14.71%
  Population Tubulin-Different-Phenotype (%): 20.59% and 20.61%
  Total Cell Count: 163 and 204
[3]
  Population Apoptotic (%): 10.81% and 26.67%
  Population Fragmented Nuclei (%): 10.86% and 6.41%
  Population Healthy Nuclei (%): 72.4% and 83.97%
  Population Hoechst High Intensity Objects (%): 0%
  Population Membrane Permeable-Phenotype (%): 3.12% and 3.05%
  Population Mitochondria Different-Phenotype (%): 4.38% and 3.82%
  Population Mitotic Cells (%): 89.19% and 73.33%
  Population Normal (%): 100%
  Population Pyknosed Nuclei (%): 16.74% and 9.62%
  Population Tubulin-Different-Phenotype (%): 13.12% and 12.21%
  Total Cell Count: 221 and 156
[4]
  Population Apoptotic (%): 8% and 22.22%
  Population Fragmented Nuclei (%): 9.26% and 6.16%
  Population Healthy Nuclei (%): 75.31% and 85.31%
  Population Hoechst High Intensity Objects (%): 0%
  Population Membrane Permeable-Phenotype (%): 6.56% and 4.44%
  Population Mitochondria Different-Phenotype (%): 5.74% and 5%
  Population Mitotic Cells (%): 92% and 77.78%
  Population Normal (%): 100%
  Population Pyknosed Nuclei (%): 15.43% and 8.53%
  Population Tubulin-Different-Phenotype (%): 20.49% and 23.33%
  Total Cell Count: 162 and 211
[5]
  Population Apoptotic (%): 26.67% and 22.22%
  Population Fragmented Nuclei (%): 7.5% and 5.23%
  Population Healthy Nuclei (%): 86.25% and 83.01%
  Population Hoechst High Intensity Objects (%): 0%
  Population Membrane Permeable-Phenotype (%): 0.48% and 1.57%
  Population Mitotic Cells (%): 73.33% and 77.78%
  Population Normal (%): 100%
  Population Pyknosed Nuclei (%): 6.25% and 11.76%
  Population Tubulin-Different-Phenotype (%): 3.38% and 7.09%
  Total Cell Count: 240 and 153
[6]
  Population Apoptotic (%): 62.5% and 28.57%
  Population Fragmented Nuclei (%): 8.67% and 8.44%
  Population Healthy Nuclei (%): 87.24% and 85.65%
  Population Hoechst High Intensity Objects (%): 0%
  Population Membrane Permeable-Phenotype (%): 0% and 2.46%
  Population Mitotic Cells (%): 37.5% and 71.43%
  Population Normal (%): 100%
  Population Pyknosed Nuclei (%): 4.08% and 5.91%
  Population Tubulin-Different-Phenotype (%): 8.19% and 18.72%
  Total Cell Count: 196 and 237

## C[C@@H]1C[C@H]2[C@@H]3CCC4=CC(=O)C=C[C@]4(C)[C@@]3(F)[C@@H](O)C[C@]2(C)[C@@]1(O)C(=O)CO [DEXAMETHASONE]
[1]
  Population Apoptotic (%): 62% and 38%
  Population Fragmented Nuclei (%): 18% and 30%
  Population Healthy Nuclei (%): 66% and 48%
  Population Hoechst High Intensity Objects (%): 7% and 3%
  Population Membrane Permeable-Phenotype (%): 0% and 9%
  Population Mitochondria Different-Phenotype (%): 2% and 4%
  Population Mitotic Cells (%): 37% and 61%
  Population Normal (%): 92% and 96%
  Population Pyknosed Nuclei (%): 15% and 20%
  Population Tubulin-Different-Phenotype (%): 26% and 52%
[2]
  Population Apoptotic (%): 35% and 30%
  Population Fragmented Nuclei (%): 20% and 24%
  Population Healthy Nuclei (%): 65% and 52%
  Population Hoechst High Intensity Objects (%): 2% and 6%
  Population Membrane Permeable-Phenotype (%): 1% and 4%
  Population Mitochondria Different-Phenotype (%): 5% and 2%
  Population Mitotic Cells (%): 65% and 69%
  Population Normal (%): 98% and 93%
  Population Pyknosed Nuclei (%): 13% and 23%
  Population Tubulin-Different-Phenotype (%): 22% and 53%
[3]
  Population Apoptotic (%): 48% and 31%
  Population Fragmented Nuclei (%): 14% and 29%
  Population Healthy Nuclei (%): 68% and 50%
  Population Hoechst High Intensity Objects (%): 5% and 6%
  Population Membrane Permeable-Phenotype (%): 1% and 4%
  Population Mitochondria Different-Phenotype (%): 3% and 1%
  Population Mitotic Cells (%): 52% and 68%
  Population Normal (%): 94% and 93%
  Population Pyknosed Nuclei (%): 17% and 19%
  Population Tubulin-Different-Phenotype (%): 26% and 53%
[4]
  Population Apoptotic (%): 42% and 30%
  Population Fragmented Nuclei (%): 15% and 30%
  Population Healthy Nuclei (%): 65% and 44%
  Population Hoechst High Intensity Objects (%): 3% and 6%
  Population Membrane Permeable-Phenotype (%): 1% and 10%
  Population Mitochondria Different-Phenotype (%): 6% and 2%
  Population Mitotic Cells (%): 57% and 69%
  Population Normal (%): 96% and 93%
  Population Pyknosed Nuclei (%): 18% and 24%
  Population Tubulin-Different-Phenotype (%): 22% and 45%
[5]
  Population Apoptotic (%): 46% and 37%
  Population Fragmented Nuclei (%): 22% and 38%
  Population Healthy Nuclei (%): 52% and 46%
  Population Hoechst High Intensity Objects (%): 6% and 4%
  Population Membrane Permeable-Phenotype (%): 2% and 4%
  Population Mitochondria Different-Phenotype (%): 4%
  Population Mitotic Cells (%): 53% and 62%
  Population Normal (%): 93% and 95%
  Population Pyknosed Nuclei (%): 24% and 14%
  Population Tubulin-Different-Phenotype (%): 34% and 53%
[6]
  Population Apoptotic (%): 50% and 37%
  Population Fragmented Nuclei (%): 22% and 36%
  Population Healthy Nuclei (%): 55% and 43%
  Population Hoechst High Intensity Objects (%): 4% and 7%
  Population Membrane Permeable-Phenotype (%): 0% and 10%
  Population Mitochondria Different-Phenotype (%): 7% and 0%
  Population Mitotic Cells (%): 50% and 62%
  Population Normal (%): 95% and 92%
  Population Pyknosed Nuclei (%): 22% and 20%
  Population Tubulin-Different-Phenotype (%): 19% and 39%

## Cl.NCCc1ccc(O)c(O)c1 [DOPAMINE HYDROCHLORIDE]
[1]
  Population Apoptotic (%): 42% and 44%
  Population Fragmented Nuclei (%): 13% and 34%
  Population Healthy Nuclei (%): 63% and 40%
  Population Hoechst High Intensity Objects (%): 1%
  Population Membrane Permeable-Phenotype (%): 0% and 4%
  Population Mitochondria Different-Phenotype (%): 1% and 6%
  Population Mitotic Cells (%): 57% and 55%
  Population Normal (%): 98%
  Population Pyknosed Nuclei (%): 23% and 24%
  Population Tubulin-Different-Phenotype (%): 34% and 45%
  Total Cell Count: 115 and 152
[2]
  Population Apoptotic (%): 56% and 41%
  Population Fragmented Nuclei (%): 14% and 35%
  Population Healthy Nuclei (%): 62% and 40%
  Population Hoechst High Intensity Objects (%): 3% and 4%
  Population Membrane Permeable-Phenotype (%): 0% and 6%
  Population Mitochondria Different-Phenotype (%): 3% and 6%
  Population Mitotic Cells (%): 43% and 58%
  Population Normal (%): 96% and 95%
  Population Pyknosed Nuclei (%): 23%
  Total Cell Count: 135 and 127
[3]
  Population Apoptotic (%): 55% and 51%
  Population Fragmented Nuclei (%): 14% and 34%
  Population Healthy Nuclei (%): 69% and 47%
  Population Hoechst High Intensity Objects (%): 0% and 2%
  Population Membrane Permeable-Phenotype (%): 1% and 7%
  Population Mitochondria Different-Phenotype (%): 1% and 0%
  Population Mitotic Cells (%): 44% and 48%
  Population Normal (%): 99% and 97%
  Population Pyknosed Nuclei (%): 16% and 18%
  Population Tubulin-Different-Phenotype (%): 31% and 37%
  Total Cell Count: 112 and 150
[4]
  Population Apoptotic (%): 55% and 47%
  Population Fragmented Nuclei (%): 16% and 37%
  Population Healthy Nuclei (%): 69% and 46%
  Population Hoechst High Intensity Objects (%): 2% and 3%
  Population Membrane Permeable-Phenotype (%): 1% and 3%
  Population Mitochondria Different-Phenotype (%): 5% and 7%
  Population Mitotic Cells (%): 44% and 52%
  Population Normal (%): 97% and 96%
  Population Pyknosed Nuclei (%): 13% and 15%
  Population Tubulin-Different-Phenotype (%): 22% and 56%
  Total Cell Count: 136 and 126
[5]
  Population Apoptotic (%): 36% and 38%
  Population Fragmented Nuclei (%): 22% and 33%
  Population Healthy Nuclei (%): 66% and 52%
  Population Hoechst High Intensity Objects (%): 6%
  Population Membrane Permeable-Phenotype (%): 1% and 5%
  Population Mitochondria Different-Phenotype (%): 2% and 3%
  Population Mitotic Cells (%): 63% and 61%
  Population Normal (%): 93%
  Population Pyknosed Nuclei (%): 10% and 14%
  Population Tubulin-Different-Phenotype (%): 28% and 43%
  Total Cell Count: 110 and 159
[6]
  Population Apoptotic (%): 87% and 90%
  Population Fragmented Nuclei (%): 21% and 31%
  Population Healthy Nuclei (%): 66% and 60%
  Population Hoechst High Intensity Objects (%): 4% and 0%
  Population Membrane Permeable-Phenotype (%): 0% and 7%
  Population Mitochondria Different-Phenotype (%): 4%
  Population Mitotic Cells (%): 12% and 10%
  Population Normal (%): 95% and 99%
  Population Pyknosed Nuclei (%): 11% and 8%
  Population Tubulin-Different-Phenotype (%): 25% and 56%
  Total Cell Count: 141 and 116
